Among all 360,000 compounds or so, about 3,600 (1%) were called active. The list comes from a sample in which actives are over-represented; it also holds similar structures and randomly drawn compounds. A number with no mark means an inactive call.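 Rule for the calls: active = activation above the mean activation of all test compounds in the run plus 3 SD (cut at about 38% in these data); inactive = the rest.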

Chain of Trace amine-associated receptor 1 (Homo sapiens) (Q96RJ0 whole entry, looked up): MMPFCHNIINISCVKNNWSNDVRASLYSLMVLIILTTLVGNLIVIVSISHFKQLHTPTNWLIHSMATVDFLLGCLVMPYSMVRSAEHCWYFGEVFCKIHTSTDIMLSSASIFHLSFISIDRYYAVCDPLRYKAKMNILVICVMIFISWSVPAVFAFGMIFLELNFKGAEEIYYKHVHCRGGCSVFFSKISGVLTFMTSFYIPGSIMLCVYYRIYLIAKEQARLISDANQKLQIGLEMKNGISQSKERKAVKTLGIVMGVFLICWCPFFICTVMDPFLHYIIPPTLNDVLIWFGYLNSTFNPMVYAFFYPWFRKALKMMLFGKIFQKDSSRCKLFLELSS

The target of the test is Trace amine-associated receptor 1 (Homo sapiens) (UniProt Q96RJ0). Kind of test: human TAAR1 agonists, primary screen, Fluo-8 calcium fluorescence, CHO RD-HGA16 cells (AID 624467). To be noted: CHO RD-HGA16 TAAR1, Fluo-8 calcium fluorescence; at 3 µM; active compounds read high; vehicle wells 0%, saturating PEA agonist 100%. The procedure, abridged: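 test system = CHO RD-HGA16 cells carrying human TAAR1 plus Gα16 | schedule = 17-24 h seeding, 75 min 37 °C dye, 30 min RT | compound dosing = 3 µM single concentration | control set = DMSO and PEA EC100 | replicates = n 1 | signal = Fluo-8 fluorescence, 5 s baseline then 140 s kinetic read | measure = percent activation vs PEA EC100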
As for `COc1ccc(C(=O)NC(=O)CSc2nnc(-c3ccco3)n2-c2ccccc2)cc1`, the activation was 1.34%.

Consider `COc1cc(OC)cc(C(=O)NCC(=O)OCC(=O)NC(C)CCc2ccccc2)c1` (stereo not given), for which the activation is 4.34%.

`COC(=O)C1=C(C)N(Cc2ccc(C(F)(F)F)cc2)C(=NCc2ccc(C(F)(F)F)cc2)NC1c1cccc(Cl)c1` (stereo not given): the activation is 16.8%.

With `COc1cccc(CC(=O)N2CCN(C(=O)C(=O)c3cccc(C(F)(F)F)c3)CC2)c1`, the activation is -0.34%.

Turning to `COc1ccc(CCNC(=O)C(=O)NCC2OCCN2S(=O)(=O)c2cccs2)cc1OC` (stereo not given), the activation is 1.17%.

In the case of `CN1CCCN(C(=O)C2CCCCC2)CC1`, the activation is 1.26%.

With `O=C(CN1CCSCC1)N/N=C/c1ccc(Cl)cc1`, the activation is 12.7%.

Take `COc1cc(/C=C2\SC(=O)NC2=O)ccc1OCc1ccc(Cl)nc1`: the activation is 0.37%.

Take `Cn1nnc(NC(=S)NC(=O)c2ccccc2)n1`: the activation was 0.43%.

Turning to `Cc1[nH]nc2c1C(c1ccc(Br)cc1)NC2=O` (stereo not given), the activation was 0.5%.

`c1ccc(C2CNCc3c2ccc2ccccc32)cc1` (stereo not given): the activation was 82% (active).

Consider `CC1(C)CC(=O)C(C=NCCC2=CCCCC2)=C(O)C1`, for which the activation was 20.1%.

On to `CCOc1ccc(Cl)cc1-c1cc(C(=O)NCc2cccs2)[nH]n1`, for which the activation is 0.34%.

As for `C=CCN1C(=O)N(Cc2ccccc2)c2ccccc2S1(=O)=O`, the activation was 0.49%.

On to `CC(=O)Nc1ccccc1Sc1ccc2c3c(cccc13)C(=O)N(c1ccc(C)cc1)C2=O`, for which the activation is 47.3% (active).

Take `COc1ccccc1C(=O)N1O[C@]23C=C[C@]14C[C@@H](O)CC[C@]4(C)C2CC[C@]1(C)[C@@H]([C@H](C)/C=C/[C@H](C)C(C)C)CC[C@H]13` (stereo not given in full): the activation is -1.12%.

As to `O=C(Nc1ccc2ccccc2c1)/C(=C\c1ccc2c(c1)OCO2)NC(=O)c1ccco1`, the activation was -0.26%.

Regarding `O=C(C(=O)N1CCC(CNC(=O)c2cccnc2Cl)CC1)c1cccs1`, the activation is 1.11%.

`CCCOc1ccc(-c2c(C(=O)N/N=C/c3ccco3)nnn2-c2nonc2N)cc1`: the activation was 74.1% (active).

Regarding `CCCCCCCCN1C(=O)[C@@H](CC(=O)NCCCC)C[C@@]2(C(=O)OC)C1=C[C@H](C(C)(C)C)O[C@@H]2C`, the activation is -1.86%.

Turning to `CC(C)OC(=O)Cn1nc(C(F)(F)F)c2c1CCCC2`, the activation was 3.22%.

Turning to `COCc1cc(N2CCN(C(=O)OC(C)(C)C)C[C@@H]2C)ccc1N1CCN(Cc2ccccc2)[C@H](C)C1`, the activation is -1.74%.

On to `COC(=O)[C@]1(Cc2ccccc2)NC=C(C(=O)c2ccccc2)[C@@H]1c1cccc(OC)c1`, for which the activation was 0.41%.

For `COC(=O)[C@H](CC(C)C)NS(=O)(=O)c1c(F)cccc1F`, the activation is 1.29%.

As for `CC(=O)Nc1ccc(SC[C@H](Cc2ccccc2)N2CC[C@@H](C)CCC2=O)cc1`, the activation was 9.24%.

Take `CCCCN1C(=O)C(CC(=O)NC(c2ccccc2)c2ccccc2)CC(C(=O)N2CCOCC2)=C1C` (stereo not given): the activation was 0.19%.

Consider `O=C1CCCN2N=C(SCC(=O)Nc3ccc(Br)cc3)SC2=N1`, for which the activation is 46.4% (active).

Regarding `NC(c1csc(NC(=O)Nc2ccccc2Oc2ccccc2)n1)c1ccccc1Cl` (stereo not given), the activation is 13.7%.

Regarding `CC(C)(C)NCc1cc(Br)ccc1OC1CCCC1`, the activation was 1.46%.

As for `CCCCCCn1c(CN2CCCC(C)C2)nc2c1c(=O)n(C)c(=O)n2C` (stereo not given), the activation was 0.08%.

Take `Cc1cccc(N2CCN(C(=O)c3cnn4c(C(F)F)cc(-c5ccccc5)nc34)CC2)c1C`: the activation is -0.23%.

Regarding `C[C@H]1CN([C@@H](C)CO)S(=O)(=O)c2ccc(Br)cc2O[C@H]1CN(C)C(=O)c1cnccn1`, the activation is 1.33%.

For `CCn1cc(CN2CCCC(CNS(=O)(=O)Cc3ccccc3)C2)cn1` (stereo not given), the activation was 0.93%.

Consider `NC(=O)Nc1ccccc1C(=O)NCCc1ccccc1`, for which the activation was 10.1%.

As for `CC(C)(C)Oc1ncc(Br)c(OC(C)(C)C)n1`, the activation was 1.63%.

Consider `CCN(CC)CCN(C(=O)c1ccc(N2C(=O)CCC2=O)cc1)c1nc2cc3c(cc2s1)OCO3`, for which the activation was 2.36%.

On to `COc1ccc(NC(=O)C2(C)Cc3c(-c4ccc(C(N)=O)cc4)ccnc3O2)cc1` (stereo not given), for which the activation was 1.37%.

`CN1C(=O)C2CC(O)C(SC3CC4C(=O)N(C)C(=O)C4CC3O)CC2C1=O` (stereo not given): the activation was -0.78%.

Consider `CC(Oc1ccc2ccccc2c1)C(=O)NNC(=S)NC(=O)c1ccco1` (stereo not given), for which the activation is 98.9% (active).

Turning to `CC1(c2ccc(Cl)cc2)NC(=O)N(CC(=O)c2ccc3c(c2)OCO3)C1=O` (stereo not given), the activation was 48.4% (active).

For the compound `CC1CCN(C(=O)c2ncn3c2C(=O)N[C@@H](C)C3)CC1`, the activation was 0.53%.

In the case of `COC(=O)C1=C(C)N(Cc2ccccc2C(F)(F)F)C(=NCc2ccc(OC)cc2)NC1c1cccc(C(F)(F)F)c1` (stereo not given), the activation is 9.5%.

Consider `Cc1ccc(-c2nnc(SCC(=O)N/N=C/c3cccs3)n2-c2ccc(C)cc2)cc1`, for which the activation is 2.56%.

`C=C1CCC(N(O)c2cc(C)on2)C(=C)CCC2C1CC2(C)C` (stereo not given): the activation was 2.74%.

`C[C@H](O)[C@@H]1C(=O)N2CCc3c([nH]c4ccccc34)[C@@H]2C[C@@H]1N(C)C(=O)Nc1ccc(F)cc1`: the activation is 9.88%.

`Nc1c(NCCc2ccccc2)c2ccccc2oc1=O`: the activation is 88.1% (active).

`CSc1ccccc1NC(=O)C(C)N1C(=O)c2ccccc2S1(=O)=O` (stereo not given): the activation was 2.86%.

Turning to `O=C(COc1ccc(Br)cc1F)NC1CCN(Cc2ccccc2)CC1`, the activation was 7.63%.

Regarding `CN(CCO)C(=O)c1nc[nH]c1C(=O)N(C)Cc1ccccc1`, the activation was 0.95%.

Turning to `C=CCNC(=O)/C=C/c1ccc(C(C)C)cc1`, the activation is -2.85%.

On to `Cn1c(=O)c2c(nc(SCCNS(=O)(=O)c3ccccc3)n2C)n(C)c1=O`, for which the activation is 1.23%.

For the compound `COc1cccc(CNC(=O)c2nnn(CC(=O)Nc3cc(C)ccc3C)c2N)c1`, the activation was 2.69%.

For `O=C(COC(=O)c1ccc(F)cc1)NCC1COc2ccccc2O1` (stereo not given), the activation was 0.46%.

As for `Cc1ccc(OCC(=O)Nc2ccc(C(=O)O)cc2NC(=O)COc2ccc(C)c(C)c2)cc1C`, the activation is 3.56%.

For the compound `COc1ccc(Cl)cc1C(=O)NNC(=S)NC(=O)/C=C/c1ccco1`, the activation is 55.3% (active).

Turning to `Cc1cccc(C)c1-n1c(C)cc(/C=C2\C(=O)NN(c3ccccc3)C2=O)c1C`, the activation is 38.3% (active).

As for `COc1cccc(CNC(=O)[C@H]2CCCN2C(=O)[C@H]2CCCN2C(=O)c2cc(F)cc(F)c2)c1`, the activation is 2.08%.

Consider `CCN(C(=O)c1ccc(Br)cc1)c1ccccc1`, for which the activation is 0.89%.

Consider `COc1ccc(C(=O)CN2C(=O)NC(C)(c3ccc(C)cc3)C2=O)cc1OC` (stereo not given), for which the activation is 59.9% (active).

As to `COCCn1nnnc1C(c1cc2ccc(OC)cc2[nH]c1=O)N1CCc2ccccc2C1` (stereo not given), the activation was 5.6%.

As to `Cc1ccc(N)cc1CN1CCN(c2ncc(Cc3ccccc3)cn2)CC1`, the activation is -0.94%.

With `CSc1nc(N)c(C#N)c(-c2ccccc2Cl)c1C#N`, the activation is 56.9% (active).

With `COC(=O)[C@]12C[C@H](CC(=O)NCCc3ccccc3OC)C(=O)N(Cc3ccccc3)C1=C[C@H](C(C)C)O[C@@H]2C1CC1`, the activation was 30.4%.

For the compound `Cc1ccc(NC(=O)Nc2cc(-c3ccccc3)nn2C)cc1Cl`, the activation is 11.2%.

Turning to `CC(C)c1c(C(=O)N/N=C/c2ccccc2C(=O)O)nnn1-c1nonc1N`, the activation was 2.66%.

In the case of `O=Cc1c(NCCc2cccc(F)c2)c2ccccc2[nH]c1=O`, the activation is 72.1% (active).

In the case of `O=C(NCc1ccc(F)cc1)C1CCC(CNc2c(N3CCOCC3)c(=O)c2=O)CC1` (stereo not given), the activation was 0.31%.

For the compound `Nc1c(C(=O)c2cccs2)sc2nsc(SCCN3CCCCC3)c12`, the activation was 95.1% (active).

With `COc1ccc(CNCCCn2cnc3c(OCc4ccccc4)ncnc32)cc1`, the activation is 2.67%.

`O=C(/C=C(O)/C=C/c1ccc(O)cc1)/C=C/c1ccc(O)cc1`: the activation is 63.8% (active).

Turning to `COc1ccc(CC(N)c2csc(NC(=O)Cc3ccccc3)n2)cc1` (stereo not given), the activation was 56.1% (active).

With `CN(C(=O)CN1C(=O)NC(C)(CCc2ccccc2)C1=O)c1ccccc1` (stereo not given), the activation is 1.03%.

For the compound `C#CCOc1ccc(/C=C2/C(=O)NN(c3ccccc3)C2=O)cc1OC`, the activation was 52.3% (active).

Take `O=C(Nc1ccncc1)Nc1ccc(F)cc1`: the activation is 78.9% (active).

With `NC(=O)c1oc2ccccc2c1NC(=O)Cc1ccccc1`, the activation was 10.1%.

Turning to `COC(=O)Nc1nc2ccc(C(=O)C3CC3)cc2[nH]1`, the activation was 0.33%.

On to `CCCCCCCCN1C(=O)[C@@H](CC(=O)NCc2ccccc2)C[C@@]2(C(=O)OC)C1=C[C@H](C(C)(C)C)O[C@@H]2C`, for which the activation was -0.96%.

On to `C[C@H](O)[C@@H]1C(=O)N2CCc3c([nH]c4c(-c5ccc6c(c5)OCO6)cccc34)[C@@H]2C[C@@H]1N(C)C(=O)c1ccco1`, for which the activation is 14.6%.

Take `Brc1cnc2ccccc2c1N1CCCCC1`: the activation was 5.6%.

In the case of `COc1ccc(CCN(C)C(=O)C23CC4CC(CC(Cl)(C4)C2)C3)cc1OC`, the activation is -1.21%.

Take `Oc1ccc2ccc3cccc[n+]3c2c1`: the activation was 152% (active).

`Cc1cccc(N(CC(=O)N2CCOCC2)S(C)(=O)=O)c1`: the activation was 0.3%.

For the compound `O=C(CCC(=O)n1ncc2ccccc21)NCc1ccccc1Cl`, the activation was 0.3%.

`CC(C)(C)c1ccc(S(=O)(=O)NCC2CCN(C(=O)C(=O)c3cc4ccccc4o3)CC2)cc1`: the activation was -0.02%.

For `O=C(NCCc1ccc(F)cc1)c1n[nH]c2ccccc12`, the activation was 1.79%.

Take `CCC(C)C(N=C1NS(=O)(=O)c2ccccc21)C(=O)N1CCC(C)CC1` (stereo not given): the activation is 5.5%.

As for `CCCCCCCCN1C(=O)[C@@H](CC(=O)NCc2ccc(C)o2)C[C@@]2(C(=O)OC)C1=C[C@H](C(C)(C)C)O[C@@H]2C`, the activation is -1.18%.

`COc1ccc(-c2cc(C(F)(F)F)nc(SCCC(=O)NCc3ccco3)n2)cc1`: the activation was 0.17%.

As to `O=C1CCN(C(=O)Nc2ccccc2)N1`, the activation is 3.7%.

For the compound `COc1cc(OC)cc(C(=O)NC(C(=O)N2CCC2)C(C)C)c1` (stereo not given), the activation was 0.84%.
